Experimental data as given in ChEMBL document CHEMBL4261538, “Synthesis and molecular docking studies of xanthone attached amino acids as potential antimicrobial and anti-inflammatory agents” (Medchemcomm, 2017).
Converted amounts (≈) assume the structure as drawn.

Assays:
Aspergillus niger [1] = assay: Antifungal activity against Aspergillus niger at 50 ug/ml incubated for 48 hrs by agar well diffusion method; format: functional; settings: read-out: DIZ
Procedure, shortened: (§1)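 Compounds dissolved in DMSO at 5 mg mL⁻¹ and 5–20 µL added to 6 mm wells, giving 25, 50, 75, 100 µg per well. Bavistin was the positive control and DMSO the negative control. Plates incubated at 28 °C for 48 h, then inhibition zone diameter (mm) measured. Values are means of three determinations.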

Escherichia coli [2] = assay: Antibacterial activity against Escherichia coli at 75 ug/ml incubated for 24 hrs by agar well diffusion method; format: functional; settings: read-out: DIZ
Procedure, shortened: as §1, with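 “Bacteria grown in nutrient broth at 37 °C for 24 h, then subcultured at room temperature. Compounds” for “Compounds”, “Gentamicin” for “Bavistin”, “held” for “incubated”, “37” for “28”, “24” for “48”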

Fusarium oxysporum [3] = assay: Antifungal activity against Fusarium oxysporum at 100 ug/ml incubated for 48 hrs by agar well diffusion method; format: functional; settings: read-out: DIZ; procedure, shortened: as §1
Escherichia coli [4] = assay: Antibacterial activity against Escherichia coli at 50 ug/ml incubated for 24 hrs by agar well diffusion method; format: functional; settings: read-out: DIZ
Procedure, shortened: as §1, with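 “Bacteria grown in nutrient broth at 37 °C for 24 h, then subcultured at room temperature. Compounds” for “Compounds”, “Gentamicin” for “Bavistin”, “held” for “incubated”, “37” for “28”, “24” for “48”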

Candida albicans [5] = assay: Antifungal activity against Candida albicans at 75 ug/ml incubated for 48 hrs by agar well diffusion method; format: functional; settings: read-out: DIZ; procedure, shortened: as §1
Fusarium oxysporum [6] = assay: Antifungal activity against Fusarium oxysporum at 25 ug/ml incubated for 48 hrs by agar well diffusion method; format: functional; settings: read-out: DIZ; procedure, shortened: as §1
Staphylococcus aureus [7] = assay: Antibacterial activity against Staphylococcus aureus at 50 ug/ml incubated for 24 hrs by agar well diffusion method; format: functional; settings: read-out: DIZ
Procedure, shortened: as §1, with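 “Bacteria grown in nutrient broth at 37 °C for 24 h, then subcultured at room temperature. Compounds” for “Compounds”, “Gentamicin” for “Bavistin”, “held” for “incubated”, “37” for “28”, “24” for “48”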

Bacillus subtilis [8] = assay: Antibacterial activity against Bacillus subtilis at 50 ug/ml incubated for 24 hrs by agar well diffusion method; format: functional; settings: read-out: DIZ
Procedure, shortened: as §1, with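 “Bacteria grown in nutrient broth at 37 °C for 24 h, then subcultured at room temperature. Compounds” for “Compounds”, “Gentamicin” for “Bavistin”, “held” for “incubated”, “37” for “28”, “24” for “48”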

Fusarium oxysporum [9] = assay: Antifungal activity against Fusarium oxysporum at 75 ug/ml incubated for 48 hrs by agar well diffusion method; format: functional; settings: read-out: DIZ; procedure, shortened: as §1
Aspergillus niger [10] = assay: Antifungal activity against Aspergillus niger at 75 ug/ml incubated for 48 hrs by agar well diffusion method; format: functional; settings: read-out: DIZ; procedure, shortened: as §1
Candida albicans [11] = assay: Antifungal activity against Candida albicans at 100 ug/ml incubated for 48 hrs by agar well diffusion method; format: functional; settings: read-out: DIZ; procedure, shortened: as §1
Escherichia coli [12] = assay: Antibacterial activity against Escherichia coli at 100 ug/ml incubated for 24 hrs by agar well diffusion method; format: functional; settings: read-out: DIZ
Procedure, shortened: as §1, with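 “Bacteria grown in nutrient broth at 37 °C for 24 h, then subcultured at room temperature. Compounds” for “Compounds”, “Gentamicin” for “Bavistin”, “held” for “incubated”, “37” for “28”, “24” for “48”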

Staphylococcus aureus [13] = assay: Antibacterial activity against Staphylococcus aureus at 75 ug/ml incubated for 24 hrs by agar well diffusion method; format: functional; settings: read-out: DIZ
Procedure, shortened: as §1, with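 “Bacteria grown in nutrient broth at 37 °C for 24 h, then subcultured at room temperature. Compounds” for “Compounds”, “Gentamicin” for “Bavistin”, “held” for “incubated”, “37” for “28”, “24” for “48”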

Aspergillus niger [14] = assay: Antifungal activity against Aspergillus niger at 25 ug/ml incubated for 48 hrs by agar well diffusion method; format: functional; settings: read-out: DIZ; procedure, shortened: as §1
Klebsiella pneumoniae [15] = assay: Antibacterial activity against Klebsiella pneumoniae at 75 ug/ml incubated for 24 hrs by agar well diffusion method; format: functional; settings: read-out: DIZ
Procedure, shortened: as §1, with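 “Bacteria grown in nutrient broth at 37 °C for 24 h, then subcultured at room temperature. Compounds” for “Compounds”, “Gentamicin” for “Bavistin”, “held” for “incubated”, “37” for “28”, “24” for “48”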

Candida albicans [16] = assay: Antifungal activity against Candida albicans at 25 ug/ml incubated for 48 hrs by agar well diffusion method; format: functional; settings: read-out: DIZ; procedure, shortened: as §1
Bacillus subtilis [17] = assay: Antibacterial activity against Bacillus subtilis at 25 ug/ml incubated for 24 hrs by agar well diffusion method; format: functional; settings: read-out: DIZ
Procedure, shortened: as §1, with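 “Bacteria grown in nutrient broth at 37 °C for 24 h, then subcultured at room temperature. Compounds” for “Compounds”, “Gentamicin” for “Bavistin”, “held” for “incubated”, “37” for “28”, “24” for “48”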

Klebsiella pneumoniae [18] = assay: Antibacterial activity against Klebsiella pneumoniae at 25 ug/ml incubated for 24 hrs by agar well diffusion method; format: functional; settings: read-out: DIZ
Procedure, shortened: as §1, with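 “Bacteria grown in nutrient broth at 37 °C for 24 h, then subcultured at room temperature. Compounds” for “Compounds”, “Gentamicin” for “Bavistin”, “held” for “incubated”, “37” for “28”, “24” for “48”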

Bacillus subtilis [19] = assay: Antibacterial activity against Bacillus subtilis at 100 ug/ml incubated for 24 hrs by agar well diffusion method; format: functional; settings: read-out: DIZ
Procedure, shortened: as §1, with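 “Bacteria grown in nutrient broth at 37 °C for 24 h, then subcultured at room temperature. Compounds” for “Compounds”, “Gentamicin” for “Bavistin”, “held” for “incubated”, “37” for “28”, “24” for “48”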

Klebsiella pneumoniae [20] = assay: Antibacterial activity against Klebsiella pneumoniae at 100 ug/ml incubated for 24 hrs by agar well diffusion method; format: functional; settings: read-out: DIZ
Procedure, shortened: as §1, with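 “Bacteria grown in nutrient broth at 37 °C for 24 h, then subcultured at room temperature. Compounds” for “Compounds”, “Gentamicin” for “Bavistin”, “held” for “incubated”, “37” for “28”, “24” for “48”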

Klebsiella pneumoniae [21] = assay: Antibacterial activity against Klebsiella pneumoniae at 50 ug/ml incubated for 24 hrs by agar well diffusion method; format: functional; settings: read-out: DIZ
Procedure, shortened: as §1, with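 “Bacteria grown in nutrient broth at 37 °C for 24 h, then subcultured at room temperature. Compounds” for “Compounds”, “Gentamicin” for “Bavistin”, “held” for “incubated”, “37” for “28”, “24” for “48”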

Staphylococcus aureus [22] = assay: Antibacterial activity against Staphylococcus aureus at 100 ug/ml incubated for 24 hrs by agar well diffusion method; format: functional; settings: read-out: DIZ
Procedure, shortened: as §1, with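 “Bacteria grown in nutrient broth at 37 °C for 24 h, then subcultured at room temperature. Compounds” for “Compounds”, “Gentamicin” for “Bavistin”, “held” for “incubated”, “37” for “28”, “24” for “48”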

Candida albicans [23] = assay: Antifungal activity against Candida albicans at 50 ug/ml incubated for 48 hrs by agar well diffusion method; format: functional; settings: read-out: DIZ; procedure, shortened: as §1
Erythrocyte = assay: Anti-inflammatory activity in human RBC assessed as inhibition of hypotonic solution-induced hemolysis after 10 mins by spectrophotometric method; format: functional, cell-based
Procedure, shortened: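 Human blood (heparinized) washed with 0.9% saline, packed cells made into a 40% v/v stock in isotonic phosphate buffer (154 mM NaCl, 10 mM sodium phosphate, pH 7.4). Stock RBC mixed with hypotonic buffer (50 mM NaCl, 10 mM phosphate, pH 7.4) plus sample at 20–100 µg mL⁻¹.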

Aspergillus niger [24] = assay: Antifungal activity against Aspergillus niger at 100 ug/ml incubated for 48 hrs by agar well diffusion method; format: functional; settings: read-out: DIZ; procedure, shortened: as §1
Fusarium oxysporum [25] = assay: Antifungal activity against Fusarium oxysporum at 50 ug/ml incubated for 48 hrs by agar well diffusion method; format: functional; settings: read-out: DIZ; procedure, shortened: as §1
Staphylococcus aureus [26] = assay: Antibacterial activity against Staphylococcus aureus at 25 ug/ml incubated for 24 hrs by agar well diffusion method; format: functional; settings: read-out: DIZ
Procedure, shortened: as §1, with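 “Bacteria grown in nutrient broth at 37 °C for 24 h, then subcultured at room temperature. Compounds” for “Compounds”, “Gentamicin” for “Bavistin”, “held” for “incubated”, “37” for “28”, “24” for “48”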

Bacillus subtilis [27] = assay: Antibacterial activity against Bacillus subtilis at 75 ug/ml incubated for 24 hrs by agar well diffusion method; format: functional; settings: read-out: DIZ
Procedure, shortened: as §1, with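 “Bacteria grown in nutrient broth at 37 °C for 24 h, then subcultured at room temperature. Compounds” for “Compounds”, “Gentamicin” for “Bavistin”, “held” for “incubated”, “37” for “28”, “24” for “48”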

Escherichia coli [28] = assay: Antibacterial activity against Escherichia coli at 25 ug/ml incubated for 24 hrs by agar well diffusion method; format: functional; settings: read-out: DIZ
Procedure, shortened: as §1, with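 “Bacteria grown in nutrient broth at 37 °C for 24 h, then subcultured at room temperature. Compounds” for “Compounds”, “Gentamicin” for “Bavistin”, “held” for “incubated”, “37” for “28”, “24” for “48”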

Structure (SMILES)	zone of inhibition at 50 µg/mL (Aspergillus niger [1]) [mm]	zone of inhibition at 75 µg/mL (Escherichia coli [2]) [mm]	zone of inhibition at 100 µg/mL (Fusarium oxysporum [3]) [mm]	zone of inhibition at 50 µg/mL (Escherichia coli [4]) [mm]	zone of inhibition at 75 µg/mL (Candida albicans [5]) [mm]	zone of inhibition at 25 µg/mL (Fusarium oxysporum [6]) [mm]	zone of inhibition at 50 µg/mL (Staphylococcus aureus [7]) [mm]	zone of inhibition at 50 µg/mL (Bacillus subtilis [8]) [mm]	zone of inhibition at 75 µg/mL (Fusarium oxysporum [9]) [mm]	zone of inhibition at 75 µg/mL (Aspergillus niger [10]) [mm]	zone of inhibition at 100 µg/mL (Candida albicans [11]) [mm]	zone of inhibition at 100 µg/mL (Escherichia coli [12]) [mm]	zone of inhibition at 75 µg/mL (Staphylococcus aureus [13]) [mm]	zone of inhibition at 25 µg/mL (Aspergillus niger [14]) [mm]	zone of inhibition at 75 µg/mL (Klebsiella pneumoniae [15]) [mm]	zone of inhibition at 25 µg/mL (Candida albicans [16]) [mm]	zone of inhibition at 25 µg/mL (Bacillus subtilis [17]) [mm]	zone of inhibition at 25 µg/mL (Klebsiella pneumoniae [18]) [mm]	zone of inhibition at 100 µg/mL (Bacillus subtilis [19]) [mm]	zone of inhibition at 100 µg/mL (Klebsiella pneumoniae [20]) [mm]	other results
C[C@H](NC(=O)OC(C)(C)C)C(=O)Oc1ccc2c(=O)c3ccccc3oc2c1	12	20	18	14	15	6	10	14	14	15	17	23	14	8	19	7	8	6	22	22	zone of inhibition at 50 µg/mL (Klebsiella pneumoniae [21]): 13 mm; zone of inhibition at 100 µg/mL (Staphylococcus aureus [22]): 19 mm; zone of inhibition at 50 µg/mL (Candida albicans [23]): 12 mm; IC50 (Erythrocyte): 70 µg/mL (≈ 183 µM); zone of inhibition at 100 µg/mL (Aspergillus niger [24]): 18 mm; zone of inhibition at 50 µg/mL (Fusarium oxysporum [25]): 10 mm; zone of inhibition at 25 µg/mL (Staphylococcus aureus [26]): 6 mm; zone of inhibition at 75 µg/mL (Bacillus subtilis [27]): 19 mm; zone of inhibition at 25 µg/mL (Escherichia coli [28]): 17 mm
C[C@H](N)C(=O)Oc1ccc2c(=O)c3ccccc3oc2c1.Cl	12	22	18	19	15	6	13	16	16	15	17	26	19	8	23	7	11	8	23	28	zone of inhibition at 50 µg/mL (Klebsiella pneumoniae [21]): 16 mm; zone of inhibition at 100 µg/mL (Staphylococcus aureus [22]): 22 mm; zone of inhibition at 50 µg/mL (Candida albicans [23]): 12 mm; IC50 (Erythrocyte): 78 µg/mL; zone of inhibition at 100 µg/mL (Aspergillus niger [24]): 18 mm; zone of inhibition at 50 µg/mL (Fusarium oxysporum [25]): 10 mm; zone of inhibition at 25 µg/mL (Staphylococcus aureus [26]): 9 mm; zone of inhibition at 75 µg/mL (Bacillus subtilis [27]): 19 mm; zone of inhibition at 25 µg/mL (Escherichia coli [28]): 15 mm
CC(C)[C@H](NC(=O)OC(C)(C)C)C(=O)Oc1ccc2c(=O)c3ccccc3oc2c1	13	18	23	13	15	9	13	13	20	16	21	20	17	7	19	10	7	5	22	24	zone of inhibition at 50 µg/mL (Klebsiella pneumoniae [21]): 11 mm; zone of inhibition at 100 µg/mL (Staphylococcus aureus [22]): 22 mm; zone of inhibition at 50 µg/mL (Candida albicans [23]): 13 mm; IC50 (Erythrocyte): 76 µg/mL (≈ 185 µM); zone of inhibition at 100 µg/mL (Aspergillus niger [24]): 20 mm; zone of inhibition at 50 µg/mL (Fusarium oxysporum [25]): 14 mm; zone of inhibition at 25 µg/mL (Staphylococcus aureus [26]): 10 mm; zone of inhibition at 75 µg/mL (Bacillus subtilis [27]): 19 mm; zone of inhibition at 25 µg/mL (Escherichia coli [28]): 8 mm
